Laboratory results from ChEMBL document CHEMBL3120160, “Nucleotide prodrugs of 2'-deoxy-2'-spirooxetane ribonucleosides as novel inhibitors of the HCV NS5B polymerase” (J Med Chem, 2014).

Assays:
[1] = Cytotoxicity against human HuH7 cells assessed as inhibition of cell proliferation after 3 days by BrdU incorporation assay; type: cell-based, Huh-7
Method in brief: (§1)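 Huh7 HCV replicon cells treated with compound for 3 days in 384-well format; antiviral EC50 and cytotoxic CC50 are each the mean of at least three repeats.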

Hepatitis C virus [2] = test: Antiviral activity against Hepatitis C virus genotype 1b in human Huh7-luc clone ET replicon cells assessed as inhibition of replicon replication after 3 days by luciferase assay; type: functional, organism-based, Hepacivirus hominis; settings: Huh-7, 72 h; method in brief: as §1
Liver [3] = test: AUC (0 to infinity) in Sprague-Dawley rat liver assessed as triphosphate metabolite level at 50 mg/kg, po administered as single dose; type: ADME, organism-based; design: time infinity, dose 50 mg/kg, route oral; settings: in vivo
Liver [4] = test: AUC (0 to last) in Sprague-Dawley rat liver assessed as triphosphate metabolite level at 50 mg/kg, po administered as single dose; type: ADME, organism-based; design: time 0 - last, dose 50 mg/kg, route oral; settings: in vivo
Liver [5] = test: Tmax in Sprague-Dawley rat liver assessed as triphosphate metabolite level at 50 mg/kg, po administered as single dose; type: ADME, organism-based; design: dose 50 mg/kg, route oral; settings: in vivo
Liver [6] = test: Cmax in Sprague-Dawley rat liver assessed as triphosphate metabolite level at 50 mg/kg, po administered as single dose measured per gm of tissue; type: ADME, organism-based; design: dose 50 mg/kg, route oral; settings: in vivo
Hepatocyte [7] = test: Prodrug activation in human hepatocytes assessed as triphosphate metabolite formation at 10 uM after 8 hrs by LC-MS analysis; type: ADME, cell-based
Method in brief: (§2)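 Prodrugs incubated at 10 μM with rat or human hepatocyte cultures; triphosphate metabolite quantified by LC–MS of cell lysates at 2 and 8 h.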

Hepatocyte [8] = test: Prodrug activation in rat hepatocytes assessed as triphosphate metabolite formation at 10 uM after 8 hrs by LC-MS analysis; type: ADME, cell-based; method in brief: as §2
Hepatocyte [9] = test: Prodrug activation in human hepatocytes assessed as triphosphate metabolite formation at 10 uM after 2 hrs by LC-MS analysis; type: ADME, cell-based; method in brief: as §2
Hepatocyte [10] = test: Prodrug activation in rat hepatocytes assessed as triphosphate metabolite formation at 10 uM after 2 hrs by LC-MS analysis; type: ADME, cell-based; method in brief: as §2
Hepatitis C virus [11] = test: Ratio of EC90 for Hepatitis C virus harboring NS5B polymerase S282T mutant gene to EC90 for Hepatitis C virus harboring wild type NS5B polymerase; type: functional, Hepacivirus hominis
Hepatitis C virus [12] = test: Antiviral activity against Hepatitis C virus harboring NS5B polymerase S282T mutant gene; type: functional, Hepacivirus hominis
Method in brief: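 Activity measured in a transient HCV replicon assay in which the NS5B polymerase carries the S282T substitution.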

With C[C@@]1(O)[C@H](O)[C@@H](CO)O[C@H]1n1ccc(N)nc1=O the CC50 at 72 h [1] was greater than 98 µM and the EC50 (Hepatitis C virus [2]) was 4.6 µM.

Work on CC(C)OC(=O)[C@H](C)NP(=O)(OC[C@H]1O[C@@H](n2ccc(N)nc2=O)[C@@]2(CCO2)[C@@H]1O)Oc1ccccc1 (mixture of isomers) yielded a CC50 at 72 h [1] greater than 98 µM and an EC50 (Hepatitis C virus [2]) of 0.74 µM.

With C[C@H](NP(=O)(OC[C@H]1O[C@@H](n2ccc(N)nc2=O)[C@@]2(CCO2)[C@@H]1O)Oc1ccc(Cl)cc1)C(=O)OCc1ccccc1 (mixture of isomers) the CC50 at 72 h [1] was greater than 98 µM and the EC50 (Hepatitis C virus [2]) was 2.6 µM.

CC(C)COC(=O)[C@H](C)NP(=O)(OC[C@H]1O[C@@H](n2ccc(=O)[nH]c2=O)[C@@]2(CCO2)[C@@H]1O)Oc1ccccc1 (mixture of isomers) showed a CC50 at 72 h [1] greater than 98 µM and an EC50 (Hepatitis C virus [2]) of 0.23 µM.

With O=C(CNP(=O)(OC[C@H]1O[C@@H](n2ccc(=O)[nH]c2=O)[C@@]2(CCO2)[C@@H]1O)Oc1ccc(Cl)cc1)OCc1ccccc1 (mixture of isomers) the CC50 at 72 h [1] was greater than 98 µM and the EC50 (Hepatitis C virus [2]) was 0.32 µM.

For C[C@H](NP(=O)(OC[C@H]1O[C@@H](n2ccc(=O)[nH]c2=O)[C@@]2(CCO2)[C@@H]1O)Oc1ccc(Cl)cc1)C(=O)OCc1ccccc1 (mixture of isomers), the CC50 at 72 h [1] was greater than 98 µM and the EC50 (Hepatitis C virus [2]) was 1.3 µM.

For C[C@H](NP(=O)(OC[C@H]1O[C@@H](n2ccc(=O)[nH]c2=O)[C@@]2(CCO2)[C@@H]1O)Oc1cccc2ccccc12)C(=O)OCc1ccccc1 (mixture of isomers), the AUC (Liver [3]) was 9142 ng·h/mL, the AUClast (Liver [4]) was 8427 ng·h/mL and the Tmax (Liver [5]) was 6 h. It also gave a Cmax (Liver [6]) of 754 ng/g, a Drug metabolism (Hepatocyte [7]) of 3373 ng/mL and a Drug metabolism (Hepatocyte [8]) of 107 ng/mL. For the same molecule, the Drug metabolism (Hepatocyte [9]) was 1713 ng/mL, the Drug metabolism (Hepatocyte [10]) was 293 ng/mL and the CC50 at 72 h [1] was greater than 98 µM. The EC50 (Hepatitis C virus [2]) was 2 µM.

Molecule CC(C)CCOC(=O)[C@H](C)NP(=O)(OC[C@H]1O[C@@H](n2ccc(=O)[nH]c2=O)[C@@]2(CCO2)[C@@H]1O)Oc1ccccc1 (mixture of isomers) has a CC50 at 72 h [1] greater than 98 µM and an EC50 (Hepatitis C virus [2]) of 3.5 µM.

For CC[C@H](NP(=O)(OC[C@H]1O[C@@H](n2ccc(=O)[nH]c2=O)[C@@]2(CCO2)[C@@H]1O)Oc1ccccc1)C(=O)OCc1ccccc1 (mixture of isomers), the AUClast (Liver [4]) was 1108 ng·h/mL, the Tmax (Liver [5]) was 6 h and the Cmax (Liver [6]) was 419 ng/g. It also gave a Drug metabolism (Hepatocyte [7]) of 1480 ng/mL, a Drug metabolism (Hepatocyte [8]) of 87 ng/mL and a Drug metabolism (Hepatocyte [9]) of 202 ng/mL. It also gave a Drug metabolism (Hepatocyte [10]) of 215 ng/mL, a CC50 at 72 h [1] greater than 98 µM and an EC50 (Hepatitis C virus [2]) of 5.7 µM.

C[C@H](NP(=O)(OC[C@H]1O[C@@H](n2ccc(=O)[nH]c2=O)[C@@]2(CCO2)[C@@H]1O)Oc1ccccc1)C(=O)OCc1ccccc1 (mixture of isomers) showed an AUClast (Liver [4]) of 3263 ng·h/mL, a Tmax (Liver [5]) of 2 h and a Cmax (Liver [6]) of 775 ng/g. It also gave a Drug metabolism (Hepatocyte [7]) of 2457 ng/mL, a Drug metabolism (Hepatocyte [8]) of 81 ng/mL and a Drug metabolism (Hepatocyte [9]) of 304 ng/mL. It also gave a Drug metabolism (Hepatocyte [10]) of 112 ng/mL, a CC50 at 72 h [1] greater than 98 µM and an EC50 (Hepatitis C virus [2]) of 5.7 µM.

With Cc1ccc(C(C)C)c(OP(=O)(N[C@@H](C)C(=O)OCc2ccccc2)OC[C@H]2O[C@@H](n3ccc(=O)[nH]c3=O)[C@@]3(CCO3)[C@@H]2O)c1 (mixture of isomers) the CC50 at 72 h [1] was 29.6 µM and the EC50 (Hepatitis C virus [2]) was 7.5 µM.

CC(C)OC(=O)[C@H](C)NP(=O)(OC[C@H]1O[C@@H](n2ccc(=O)[nH]c2=O)[C@@]2(CCO2)[C@@H]1O)Oc1ccccc1 (mixture of isomers) gave a CC50 at 72 h [1] greater than 98 µM and an EC50 (Hepatitis C virus [2]) of 20.9 µM.

In the case of COC(=O)C(C)(C)NP(=O)(OC[C@H]1O[C@@H](n2ccc(=O)[nH]c2=O)[C@@]2(CCO2)[C@@H]1O)Oc1ccccc1 (mixture of isomers), the CC50 at 72 h [1] is reported as greater than 98 µM and the EC50 (Hepatitis C virus [2]) is reported as 37.9 µM.

Molecule O=C(OCc1ccccc1)[C@@H](NP(=O)(OC[C@H]1O[C@@H](n2ccc(=O)[nH]c2=O)[C@@]2(CCO2)[C@@H]1O)Oc1ccccc1)c1ccccc1 (mixture of isomers) has a CC50 at 72 h [1] greater than 92.8 µM and an EC50 (Hepatitis C virus [2]) greater than 87.2 µM.

Work on CC[C@H](NP(=O)(OC[C@H]1O[C@@H](n2ccc(=O)[nH]c2=O)[C@@]2(CCO2)[C@@H]1O)Oc1ccccc1)C(=O)OC(C)C (mixture of isomers) yielded a CC50 at 72 h [1] greater than 98 µM and an EC50 (Hepatitis C virus [2]) greater than 96.4 µM.

In the case of CC(C)OC(=O)[C@H](C)N[P@](=O)(OC[C@H]1O[C@@H](n2ccc(=O)[nH]c2=O)[C@](C)(F)[C@@H]1O)Oc1ccccc1 [SOFOSBUVIR], the Ratio (Hepatitis C virus [11]) is reported as 18.6 and the EC90 (Hepatitis C virus [12]) is reported as 7.8 µM.
